Test results from publication PMC12690603 (Chemical Science, 2025).
Non-standard residues stand in square brackets, D forms with d. No end group written: not given here. βAla = NCCC(=O)O

How the values were obtained:
Type in all cases: biochemical
human SETD7 [1] = target: T1, human SETD7 (Homo sapiens, UniProt Q8WTS6); test: Steady-state kinetics of SETD7-catalysed methylation; conditions: for K m / k cat: peptide 1–150 µM, SETD7 50–300 nM, 10 or 20 min, MALDI-TOF MS, mean ± SD, SD; for K m / k cat / k cat/Km: SAM 30 µM, 37 °C, n = 3; for fold increase of kcat/Km compared to linear H3K4 (1): steady-state kinetics, relative to peptide 1; for k cat/Km: steady-state
T1 sequence (Q8WTS6 1-366): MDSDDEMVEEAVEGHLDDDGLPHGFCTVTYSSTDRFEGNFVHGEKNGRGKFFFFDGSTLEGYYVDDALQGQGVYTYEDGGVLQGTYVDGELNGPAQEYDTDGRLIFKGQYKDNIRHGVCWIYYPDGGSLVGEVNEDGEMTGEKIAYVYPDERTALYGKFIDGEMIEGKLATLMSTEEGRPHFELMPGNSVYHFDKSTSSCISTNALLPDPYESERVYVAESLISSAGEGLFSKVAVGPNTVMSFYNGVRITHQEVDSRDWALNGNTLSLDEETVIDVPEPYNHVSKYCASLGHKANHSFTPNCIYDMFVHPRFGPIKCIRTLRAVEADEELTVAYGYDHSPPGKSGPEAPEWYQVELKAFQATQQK
Procedure, shortened: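 Recombinant human SETD7 (50–300 nM) added to start reactions containing H3 peptide (1–150 µM series) and SAM (30 µM). Incubated at 37 °C for 10 or 20 min with shaking, then quenched. MALDI-TOF MS was the read-out, with % methylation from integrated […] peak areas. Three independent experiments, SD. kcat/Km values were compared with the linear H3K4 reference peptide.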

human SETD7 [2] = target: T1, human SETD7; test: SETD7-catalysed methylation of H3 peptides, conversion by MALDI-TOF MS; conditions: SAM 30 µM; for methylation by SETD7 (conversion to methylated product): 13-mer peptide 10 µM, MALDI-TOF MS; for methylation by SETD7 in time-course: within 30 min
Procedure, shortened: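 Recombinant human SETD7 (100 nM, 500 nM or 1 µM) was incubated with stapled or linear H3 peptide (10 µM) and SAM (30 µM) in 50 mM HEPES, 0.1 mM EDTA, 1 mM DTT, pH 8, at 37 °C with shaking at 750 rpm. Reactions were quenched with 10% (v/v) TFA at set times. Methylation (+14 Da) was measured by MALDI-TOF MS. % conversion came from peak areas. n = 2, standard deviations.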

human SETD1A = test: SETD1A-catalysed methylation of 21-mer H3 peptides; conditions: 21-mer peptide 2 µM, SETD1A 1 µM, SAM 100 µM, pH 8.6, 37 °C, 3 h, n = 2
[3] = SETD7 100 nM, peptide 10 µM, 37 °C, n = 2
[4] = SETD7 500 nM, 50 mM HEPES, 0.1 mM EDTA, 1 mM DTT, pH 8.0, 37 °C, 1 h, n = 2

Substance | K m (human SETD7 [1]) | k cat (human SETD7 [1]) | fold increase of kcat/Km compared to linear H3K4 (1) (human SETD7 [1]) | k cat/Km (human SETD7 [1]) | methylation by SETD7 (conversion to methylated product) (human SETD7 [2]; SETD7 100 nM, 37 °C, 1 h) | methylation by SETD7 (conversion to methylated product) (human SETD7 [2]; SETD7 1 µM, 37 °C, 3 h) | further results
GRTKQEARKSTGG (also: sidechain bridge or staple (positions not given here)) [Peptide 7] | 1.84 ± 0.27 µM | 0.046 ± 0.00283 s⁻¹ | 110 fold | 25000 M⁻¹ s⁻¹ | ~96% |  | methylation by SETD7 in time-course (human SETD7 [2]; [3]): ~90%
ARTKQDARKSTGG (also: sidechain bridge or staple (positions not given here)) [Peptide 5] | 12.5 ± 2.77 µM | 0.031 ± 0.00233 s⁻¹ | 10 fold | 2500 M⁻¹ s⁻¹ | ~10% |  | methylation by SETD7 (conversion to methylated product) (human SETD7 [2]; [4]): fully converted to methylated product
GRTKQTERKSTGG (also: sidechain bridge or staple (positions not given here)) [Peptide 15] |  |  |  |  |  | ~11% | 
CRTKQCARKSTGG (also: sidechain bridge or staple (positions not given here)) [Peptide 2] |  |  |  |  |  | ~86% | 
FRTKQEARKSTGG (also: sidechain bridge or staple (positions not given here)) [Peptide 9] | 34.6 ± 9.78 µM | 0.0493 ± 0.00517 s⁻¹ | 6 fold | 1430 M⁻¹ s⁻¹ | ~62% |  | 
VRTKQEARKSTGG (also: sidechain bridge or staple (positions not given here)) [Peptide 8] | 34.1 ± 7.76 µM | 0.0423 ± 0.00433 s⁻¹ | 5 fold | 1230 M⁻¹ s⁻¹ | ~64% |  | 
[βAla]RTKQEARKSTGG (also: sidechain bridge or staple (positions not given here)) [Peptide 11] | 17.7 ± 3.15 µM | 0.0495 ± 0.00317 s⁻¹ | 12 fold | 2830 M⁻¹ s⁻¹ | ~48% |  | 
GGRTKQEARKSTGG (also: sidechain bridge or staple (positions not given here)) [Peptide 13] |  |  |  |  |  | ~91% | 
RTKQEARKSTGG (also: sidechain bridge or staple (positions not given here)) [Peptide 12] |  |  |  |  |  | ~75% | 
21-mer H3K4: longer linear H3K4 substrate peptide, residues 1–21 [reference compound] |  |  |  |  |  |  | dimethylated product by SETD1A (human SETD1A): ~9%; methylation by SETD7 (human SETD7 [2]; 21-mer peptide (residues 1–21) 10 µM, SETD7 500 nM, 37 °C, 3 h, n = 2): ~88%
AzaRTKQPraARKSTGG (sidechain bridge or staple) [Peptide 3] | 36.2 ± 7.54 µM | 0.0598 ± 0.0065 s⁻¹ | 7 fold | 1650 M⁻¹ s⁻¹ |  | ~95% | 
GRTKQEARKSTGG [Peptide 16] |  |  |  |  |  | ~40% | 
ARTKQEARKSTGG (also: sidechain bridge or staple (positions not given here)) [Peptide 4] |  |  |  |  |  |  | methylation by SETD7 (conversion to methylated product) (human SETD7 [2]; [4]): ~63%
GRTKETARKSTGG (also: sidechain bridge or staple (positions not given here)) [Peptide 14] |  |  |  |  |  | < 5% | 
ARTKQTARKSTGG [Peptide 1, reference compound] | 61.6 ± 12.6 µM | 0.014 ± 0.0013 s⁻¹ |  | 233 M⁻¹ s⁻¹ |  |  | methylation/turnover in time-course at low enzyme concentration (in words) (human SETD7 [2]; SETD7 100 nM, peptide 10 µM, 37 °C, time-course): lack of H3K4 (1) methylation; methylation by SETD7 (conversion to methylated product) (human SETD7 [2]; [4]): ~56%
D-ARTKQEARKSTGG (sidechain bridge or staple) [Peptide 6] | 10.4 ± 1.88 µM | 0.23 ± 0.014 s⁻¹ | 97 fold | 22200 M⁻¹ s⁻¹ | ~89% |  | methylation by SETD7 in time-course (human SETD7 [2]; [3]): ~90%
